DSG3 Ab inh: blocks pemphigus antibody binding to human desmoglein-3 | 0.48% of 310,000 active | DSG3-coupled beads, scFv-anti-DSG3-GFP binding, flow cytometry; stronger effect = lower value | AID 588358 | binding (percent of control), % at 10 µM;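 active means binding more than 3 SD below its plate's average and above zero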;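 further: hits lower antibody fragment binding to DSG3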
Target sequence (P32926 whole entry, looked up, the tested form may be a part): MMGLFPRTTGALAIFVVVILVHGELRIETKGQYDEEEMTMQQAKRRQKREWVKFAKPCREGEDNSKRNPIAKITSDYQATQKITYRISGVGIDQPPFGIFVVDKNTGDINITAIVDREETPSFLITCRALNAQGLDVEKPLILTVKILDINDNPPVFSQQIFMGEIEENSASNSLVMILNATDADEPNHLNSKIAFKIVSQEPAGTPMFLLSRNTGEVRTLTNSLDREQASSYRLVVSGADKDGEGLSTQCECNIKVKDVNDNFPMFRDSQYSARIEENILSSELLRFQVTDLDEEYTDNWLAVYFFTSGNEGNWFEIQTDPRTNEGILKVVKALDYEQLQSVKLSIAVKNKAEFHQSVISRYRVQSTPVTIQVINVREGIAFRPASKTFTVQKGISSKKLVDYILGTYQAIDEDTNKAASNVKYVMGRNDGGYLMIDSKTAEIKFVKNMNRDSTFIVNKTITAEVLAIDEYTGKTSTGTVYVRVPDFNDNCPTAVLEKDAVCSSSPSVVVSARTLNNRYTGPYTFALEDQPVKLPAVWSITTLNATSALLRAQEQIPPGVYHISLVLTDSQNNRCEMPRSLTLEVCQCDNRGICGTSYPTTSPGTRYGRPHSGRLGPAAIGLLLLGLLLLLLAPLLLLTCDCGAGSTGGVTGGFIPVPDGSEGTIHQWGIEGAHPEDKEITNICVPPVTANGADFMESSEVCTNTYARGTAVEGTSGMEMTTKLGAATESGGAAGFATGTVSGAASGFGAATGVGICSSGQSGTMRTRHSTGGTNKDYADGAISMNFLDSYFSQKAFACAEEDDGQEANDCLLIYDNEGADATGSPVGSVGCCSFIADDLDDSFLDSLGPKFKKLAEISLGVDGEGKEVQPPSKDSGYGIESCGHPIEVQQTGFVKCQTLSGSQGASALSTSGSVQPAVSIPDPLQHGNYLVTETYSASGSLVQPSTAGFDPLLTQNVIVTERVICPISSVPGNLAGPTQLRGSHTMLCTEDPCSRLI
TRPC4 inh: inhibitors of mouse TRPC4 channel; HEK293 TRPC4beta/mu-opioid, DAMGO-evoked Fluo4 calcium flux; stronger effect = lower value; 0.39% of 300,000 active; B-score at 10 µM;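 active means B-score over 3 SD under the library average, no early fluorescence shift, positive overall ratio signal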
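Assay system: Stable TRPC4beta/mu-opioid receptor HEK293 cells | Reagent: DAMGO in two steps, submaximal then maximal | Compound dosing: Single concentration per test compound | Signal: Fluo4 Ca2+ flux fluorescence | Evaluation: Per-well B score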
TRPC6 inh: inhibitors of mouse TRPC6 channel; HEK293-TRPC6, membrane potential dye, ACh-evoked depolarization; stronger effect = lower value; Q61143; B-score at 10 µM; AID 2553; 1.1% of 310,000 active;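 active means B-score under library mean minus 3 SD, initial fluorescence not abnormally high, positive integrated signal ratio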;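 further: B-score derived from integrated fluorescence ratio over the kinetic read; more negative B-score means stronger inhibition of depolarization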
TRPC4 agonist: activators of mouse TRPC4 channel; HEK293 TRPC4beta/mu-opioid, Fluo4 calcium fluorescence; stronger effect = higher value; 0.49% of 310,000 active; B-score at 10 µM; Q9QUQ5; AID 2237;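 active means B-score above 5 SD of library B-scores, and initial fluorescence ratio not above library mean plus 5 SD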;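 further: positive B-score marks a calcium rise read as TRPC4 activation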
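Incubation: 45 min room-temperature Fluo4 loading, 110 s read / System: HEK293 cells stably co-expressing mouse TRPC4beta and mu-opioid receptor / Signal: Fluo4 fluorescence, kinetic / Control set: buffer (low) and maximal DAMGO (high) / Measure: integrated baseline-normalised fluorescence ratio, converted to per-well B score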
TRPC6 activator: activates the mouse TRPC6 cation channel; Q61143; HEK293-TRPC6 membrane potential dye fluorescence; stronger effect = higher value; B-score at 10 µM; 0.13% of 310,000 active;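 active means B-score of the integrated fluorescence ratio above library mean plus 3 SD, and starting fluorescence ratio within library mean plus 5 SD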;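 further: higher score means more depolarization so channel activation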
TRPC4 PAM: allosterically enhances the mouse TRPC4 cation channel. Q9QUQ5. HEK293 TRPC4beta/mu-opioid, DAMGO EC20, Fluo-4 Ca2+ flux; stronger effect = higher value. B-score at 10 µM. 0.42% of 310,000 active;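 active means B-score of calcium response area above 5 SD of library B-scores, with initial fluorescence ratio within 5 SD of library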;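 further: B-score of integrated fluorescence ratio over time as area under calcium response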
TRPC4 sel inh 2: mouse TRPC4 off-target activity of TRPC6 inhibitors, second screen. shares compounds with TRPC6 inh. HEK293 TRPC4/MOR, membrane potential dye fluorescence; channel activated by saturating DAMGO dose. inhibition, % at 10 µM. 42% of 920 active;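 active means compounds whose fluorescence signal differed from control wells by over 3 SD, either direction, in both duplicate plates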
TRPC4 spec: selectivity of TRPC6 inhibitors: effect on mouse TRPC4; shares compounds with TRPC6 inh; HEK293 TRPC4/mu-opioid, membrane potential fluorescence; activity change, negative = inhibition, % at 10 µM; 61% of 920 active;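 active means rise or fall in signal beyond 3 SD of buffer-only wells in both replicate plates, either sign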;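 further: integrated kinetic ratio of fluorescence range over baseline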
HEK293 MPD ctr 2-1: second check of TRPC6 inhibitor effects in parental HEK293 cells; signal change vs control, % at 10 µM; shares compounds with TRPC6 inh; parental HEK293 membrane potential dye fluorescence; maximal acetylcholine challenge after compound addition; 31% of 920 active;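 active means membrane potential signal moving either way by over 3 SD of the maximum-effect control, in both duplicate plates, meaning non-specific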
HEK293 MPD ctr-1: parental HEK293 nonspecific activity of TRPC6 inhibitors; shares compounds with TRPC6 inh; parental HEK293 membrane potential dye fluorescence; membrane potential signal change, % at 10 µM; 60% of 920 active; AID 2780;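 active means membrane potential signal shifting up or down by more than 3 SD of buffer-only wells, on both duplicate plates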
HEK293 MPD ctr-2: parental HEK293 nonspecific activity of TRPC6 modulators; membrane potential dye fluorescence; shares compounds with TRPC6 inh; 51% of 2,400 active; membrane potential signal change, % at 10 µM; AID 488924;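 active means membrane potential signal moves up or down beyond 5 SD from buffer-only wells, on both duplicate plates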
HEK293 MPD ctr 2-2: second counter-screen for TRPC6 modulators: effect in parental HEK293 cells; shares compounds with TRPC6 inh; membrane potential dye fluorescence; after compound, maximal acetylcholine stimulation; inhibition, % at 10 µM; 14% of 2,400 active;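 active means membrane potential signal drops by more than 5 SD from the mean control signal, in both duplicate plates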;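 further: plate controls were acetylcholine ECmax control wells for no effect and buffer only wells for full effect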
TRPC4/MOR mod: tests whether TRPC6 modulators also affect mouse TRPC4; shares compounds with TRPC6 inh; HEK293 TRPC4/mu-opioid, membrane potential fluorescence; percent change from control (negative = decrease, positive = increase), % at 10 µM; 69% of 2,400 active; AID 488927;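 active means membrane potential signal moved up or down beyond 5 SD of buffer control wells, in both duplicate plates, actives on both sides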;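 further: plate controls were assay buffer wells for no effect and DAMGO maximal-effect wells for full effect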
TRPC4/MOR inh 2: mouse TRPC4 off-target activity of TRPC6 modulators, second screen; HEK293 TRPC4/mu-opioid, membrane potential dye fluorescence; stimulated with maximal-effect DAMGO; 55% of 2,400 active; inhibition, % at 10 µM; AID 488928; shares compounds with TRPC6 inh;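 active means drop in membrane potential signal beyond 5 SD of the control wells in both duplicate plates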;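 further: TRPC4 counter screen for TRPC6 hits run under conditions tuned for TRPC6 not TRPC4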
TRPC6 inh conf: confirmation of mouse TRPC6 inhibitors; shares compounds with TRPC6 inh; HEK293-TRPC6, membrane potential dye, ACh-evoked depolarization; inhibition, % at 10 µM; 43% of 3,300 active;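 active means fluorescence ratio falls more than 5 SD below the full-stimulation control mean, in both duplicate runs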;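 further: integrated fluorescence ratio of peak minus minimum over baseline after agonist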
TRPC6 act confirm: confirmation of mouse TRPC6 activators; AID 488961; HEK293-TRPC6 membrane potential dye fluorescence, FDSS; activation, % at 10 µM; 11% of 2,800 active; shares compounds with TRPC6 inh;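 active means ratio signal rise beyond 5 SD above unstimulated control wells' mean, seen in both duplicate runs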;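 further: plate controls were buffer EC0 wells for no effect and acetylcholine ECmax response for full effect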
Numbers without * were called inactive; i = inactive; . = no result shown; + = active, no number. Most compounds without a hit are left out; they make up all but 2.5% or so of the library.

SMILES | DSG3 Ab inh | TRPC4 inh | TRPC6 inh | TRPC4 agonist | TRPC6 activator | TRPC4 PAM | TRPC4 sel inh 2 | TRPC4 spec | HEK293 MPD ctr 2-1 | HEK293 MPD ctr-1 | HEK293 MPD ctr-2 | HEK293 MPD ctr 2-2 | TRPC4/MOR mod | TRPC4/MOR inh 2 | TRPC6 inh conf | TRPC6 act confirm
COc1ccc(CCNC(=O)c2ccccc2C(=O)NCCc2ccc(OC)cc2)cc1 | 108 | i | i | i | i | i | . | . | . | . | . | . | . | . | . | .
C[C@H](CO)N1C[C@H](C)[C@@H](CN(C)Cc2ccc3c(c2)OCO3)Oc2ccc(NS(C)(=O)=O)cc2C1=O | 106 | . | . | . | . | . | . | . | . | . | . | . | . | . | . | .
CCOC(=O)C1CCN(C2=C(NS(=O)(=O)c3ccc(Cl)cc3)C(=O)c3ccccc3C2=O)CC1 | 96 | i | -6.1* | i | i | i | . | . | . | . | -78%* | i | -20%* | 69%* | 58%* | i
COc1ncccc1C(=O)N1CCCC(N2CCN(c3cccc(Cl)c3)CC2)C1 (configuration not stated) | . | i | i | i | i | i | . | . | . | . | . | . | . | . | . | .
CCC(C)(C)n1nnnc1C(c1ccc2ncccc2c1)N1CCCCCC1 (configuration not stated) | . | i | -5.1* | i | i | i | . | . | . | . | i | i | 28%* | 33%* | i | .
CN(C)CCCNC(=O)N1c2ccccc2C=Cc2ccccc21 | 117 | i | -5.3* | i | i | i | . | . | . | . | i | i | i | i | 66%* | i
Cc1ccc(-n2c(-c3ccc(Cl)cc3)c[n+]3c2CCC3)cc1 | . | i | -5.2* | i | i | i | . | . | . | . | i | i | i | 46%* | i | i
Cc1c(C)n(Cc2ccccc2)c2ncnc(NCCCN(C)C)c12 | 93 | i | -6* | i | i | i | . | . | . | . | -102%* | i | -20%* | 54%* | 42%* | i
COc1ccccc1Nc1ncnc2c1c(C)c(C)n2CCCN(C)C | 92 | i | -5.2* | i | i | i | . | . | . | . | -101%* | i | -23%* | 74%* | 54%* | i
O=C1c2cccc3c(N4CCCCC4)ccc(c23)C(=O)N1CCO | . | i | i | i | 12* | i | . | . | . | . | 937%* | 144%* | 218%* | 122%* | i | 180%*
Cc1nc(N2CCCCC2)sc1C(=O)c1ccc(SCCO)c([N+](=O)[O-])c1 | 101 | i | i | i | i | i | . | . | . | . | . | . | . | . | . | .
O=c1c(O)c(-c2cccs2)oc2ccc(Cl)cc12 | 105 | i | i | i | 76* | i | . | . | . | . | + | i | 326%* | 82%* | i | 334%*
CCOc1ccc(NC(=O)NNC(=O)C(C)Oc2ccccc2OC)cc1 (configuration not stated) | 100 | i | i | i | i | i | . | . | . | . | . | . | . | . | . | .
Cc1ccc(Nc2c(-c3ccc(N4CCOCC4)cc3)nc3ncccn23)c(C)c1 | 105 | i | -6.1* | i | i | i | . | . | . | . | -143%* | 62%* | -29%* | 96%* | 84%* | i
Cc1ccnc(NS(=O)(=O)c2cc(C(F)(F)F)ccc2Cl)c1 | . | i | i | i | i | i | . | . | . | . | . | . | . | . | . | .
COc1ccccc1NC(=O)COc1ccc(Br)cc1CNC1CCCC1 | 104 | i | -7.6* | i | i | i | 54%* | 14%* | 238%* | 9.8%* | . | . | . | . | i | i
COc1ccccc1CNC(=O)CCNS(=O)(=O)/C=C/c1ccc(C)cc1 | 101 | . | . | . | . | . | . | . | . | . | . | . | . | . | . | .
Cc1ccc(C)c(NC(=S)NCCN(C2CCCCC2)C2CCCC2)c1 | 97 | i | -5.2* | i | i | i | . | . | . | . | 172%* | i | 32%* | 48%* | i | .
CCN(CC)CCCNc1nc(-n2nc(C)cc2C)nc2sc3c(c12)CC(C)(C)OC3 | 107 | i | -10* | i | i | i | i | -11%* | i | -204%* | . | . | . | . | 57%* | i
Cc1nc(N2CCCCC2)sc1C(=O)c1cccc([N+](=O)[O-])c1 | 89 | i | -5.8* | i | i | i | . | . | . | . | i | i | i | i | i | i
CCO[C@@H]1OC(C(=O)Nc2ccccc2)=C[C@H](c2csc3ccccc23)[C@H]1CCCO | 103 | i | i | i | i | i | . | . | . | . | . | . | . | . | . | .
CCCCOC(=O)c1ccc(NC(=O)c2ccoc2C)cc1 | 95 | i | i | i | i | i | . | . | . | . | . | . | . | . | . | .
COc1ccc(Nc2c3c(nc4ccccc24)CCCC3)cc1OC | 108 | i | -6* | i | i | i | . | . | . | . | i | i | i | 44%* | i | i
CC(C)NC(=O)c1ccc2c(=O)n(C3CCCC3)c(=S)[nH]c2c1 | 98 | i | i | i | i | i | . | . | . | . | . | . | . | . | . | .
CCN(CC)c1nc2ccccc2c(N)c1-c1ccccc1 | 100 | -7* | -6.9* | i | i | i | 42%* | 14%* | i | 9.3%* | . | . | . | . | i | i
CCOC(=O)Cn1c(=N)n(CCOc2ccc(Br)cc2)c2ccccc21 | 95 | i | -7.7* | i | i | i | 44%* | 0.5%* | i | 3.0%* | . | . | . | . | 55%* | i
Cc1cccn2c(=O)c3cc(C(N)=S)c(=N)n(CCCOC(C)C)c3nc12 | 103 | i | -7.3* | i | i | i | i | -19%* | i | -408%* | . | . | . | . | i | i

Screening results as filed in PubChem.
